Legend:
HA-tagged h.XGnRHR [1] = test: Whole cell expression of HA-h.XGnRHR; type: cell-based, human/Xenopus laevis; conditions: HeLa; 18 h, 10^−7 M; not shown
HA-tagged hGnRHR [2] = target: T1, HA-tagged hGnRHR (Homo sapiens, UniProt P30968); test: Cell surface expression / PCSE of HA-hGnRHR after 18 h ligand exposure; type: cell-based; conditions: HeLa
T1 sequence (P30968 1-328): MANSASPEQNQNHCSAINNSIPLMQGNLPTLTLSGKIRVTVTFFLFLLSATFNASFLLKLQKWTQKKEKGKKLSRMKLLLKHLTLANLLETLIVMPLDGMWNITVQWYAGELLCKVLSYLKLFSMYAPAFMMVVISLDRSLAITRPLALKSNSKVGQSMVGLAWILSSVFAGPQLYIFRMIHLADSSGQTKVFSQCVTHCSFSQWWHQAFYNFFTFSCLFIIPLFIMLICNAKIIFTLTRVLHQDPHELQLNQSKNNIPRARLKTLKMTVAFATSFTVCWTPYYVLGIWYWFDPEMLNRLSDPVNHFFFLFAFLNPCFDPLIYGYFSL

HA-tagged hGnRHR [3] = target: T1, HA-tagged hGnRHR; test: Whole cell expression of HA-hGnRHR; type: cell-based; conditions: HeLa; 18 h, 10^−7 M; not shown
A261K.h.XGnRHR = test: Cell surface expression of A261K.h.XGnRHR; type: cell-based, human/Xenopus laevis; conditions: HeLa; 18 h, 10^−7 M IN3
HA-tagged h.XGnRHR [4] = test: Internalization of anti-HA preloaded receptor; type: cell-based, human/Xenopus laevis; conditions: HeLa, 60 min, 37°C; for block of GnRH-stimulated internalization: antagonist 10^−7 M with GnRH 10^−9 M
HA-tagged XGnRHR [5] = test: Cell surface expression of HA-XGnRHR; type: cell-based, Xenopus laevis; conditions: HeLa
[6] = system: GnRHR point mutants that cause hypogonadotropic hypogonadism; conditions: cited from earlier work
wild-type GnRHR = conditions: cited from earlier work
A261K.hGnRHR = test: Cell surface expression of A261K.hGnRHR; type: cell-based, human; conditions: HeLa; 18 h, 10^−7 M IN3
[7] = target: T2, HA-tagged h.XGnRHR (hGnRHR with added XGnRHR COOH tail) (Homo sapiens, UniProt P30968); test: Cell surface expression / PCSE of HA-h.XGnRHR after 18 h ligand exposure; type: cell-based, human/Xenopus laevis; conditions: HeLa
T2 sequence (P30968 1-328): T1 sequence (P30968 1-328)

HA-tagged mGnRHR [8] = target: T3, HA-tagged mGnRHR (Mus musculus, UniProt Q01776); test: Internalization of anti-HA preloaded receptor; type: cell-based; conditions: HeLa, 60 min, 37°C; for block of GnRH-stimulated internalization: antagonist 10^−7 M with GnRH 10^−9 M
T3 sequence (Q01776 1-327): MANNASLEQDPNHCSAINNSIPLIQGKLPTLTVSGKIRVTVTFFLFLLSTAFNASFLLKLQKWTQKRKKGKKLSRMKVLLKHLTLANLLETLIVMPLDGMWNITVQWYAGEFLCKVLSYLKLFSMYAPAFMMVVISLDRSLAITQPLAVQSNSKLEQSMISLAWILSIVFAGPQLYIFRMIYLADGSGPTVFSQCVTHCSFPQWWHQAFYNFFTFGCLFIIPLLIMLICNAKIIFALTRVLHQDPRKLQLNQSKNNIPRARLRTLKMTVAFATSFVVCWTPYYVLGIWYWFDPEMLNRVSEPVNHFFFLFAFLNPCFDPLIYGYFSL

HA-tagged XGnRHR [9] = test: Trafficking, anti-HA loading with agonist present; type: cell-based, Xenopus laevis; conditions: HeLa; 10^−7 M GnRH II with anti-HA, 0–60 min, 37°C
HA-tagged mGnRHR [10] = target: T3, HA-tagged mGnRHR; test: Cell surface expression of HA-mGnRHR; type: cell-based; conditions: HeLa, 10^−7 M GnRH, 37°C
HA-A261K h.XGnRHR = test: Internalization of anti-HA preloaded receptor; type: cell-based, human/Xenopus laevis; conditions: HeLa, 60 min, 37°C
In short: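 HeLa cells transduced day after plating with adenovirus (1–3 pfu/nl, 6 h) carrying exofacially HA-tagged, G protein-uncoupled receptor; assayed next day. Surface receptors prelabelled 60 min with mouse anti-HA (1:200) in DMEM/2% BSA at ~21°C, washed, then treated at 37°C. Cells were fixed, permeabilized, given Alexa 488 secondary plus DAPI, and stained inclusions quantified by automated ×10 imaging. Data are 3–4 wells.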

HA-tagged h.XGnRHR [11] = test: Trafficking, anti-HA loading with agonist present; type: cell-based, human/Xenopus laevis; conditions: HeLa; 10^−7 M GnRH with anti-HA, 0–60 min, 37°C
HA-A261K-h.XGnRHR = test: Trafficking, anti-HA loading with agonist present; type: cell-based, human/Xenopus laevis; conditions: HeLa; 10^−7 M GnRH with anti-HA, 0–60 min, 37°C
[12] = 10^−7 M IN3, fluorescence immunohistochemistry, automated imaging

Cc1cc(C)cc(-c2[nH]c3ccc(C(C)(C)C(=O)N4CC5CCC4CC5)cc3c2[C@H](C)CNCCc2ccncc2)c1 [IN3, (2S)-2-[5-[2-(2-azabicyclo[2.2.2]oct-2-yl)-1,1-dimethy-2-oxoethyl]-2-(3,5-dimethylphenyl)-1H-indol-3-yl]-N-(2-pyridin-4-ylethyl)propan-1-amine]
whole cell expression (effect of ligand) (HA-tagged h.XGnRHR [1]): no measurable effect
cell surface expression (effect of ligand) (HA-tagged hGnRHR [2]; [12]): greatly increased
PCSE (proportional cell surface expression) (HA-tagged hGnRHR [2]; 10^−7 M, increased from 1.6% (control), n = 3 experiments): 11%
PCSE increase (HA-tagged hGnRHR [2]; 10^−7 M, vs control, 'almost 7-fold'): ~7 fold
whole cell expression (effect of ligand) (HA-tagged hGnRHR [3]): no measurable effect
effect of IN3 on cell surface expression (A261K.h.XGnRHR): pronounced increase
block of GnRH-stimulated internalization (HA-tagged h.XGnRHR [4]): blocked
cell surface expression after preincubation (effect of IN3) (HA-tagged XGnRHR [5]; 18 h preincubation, 10^−7 M IN3, not shown): did not alter expression
rescue of signaling [6]: “rescues” signaling via most of these mutants
signaling via wild-type GnRHR (wild-type GnRHR): increases signaling
effect of IN3 on cell surface expression (A261K.hGnRHR): pronounced increase
cell surface expression (effect of ligand) [7, 12]: greatly increased
PCSE (proportional cell surface expression) ([7]; 10^−7 M, increased from 6.3% (control), n = 3 experiments): 17.6%
block of GnRH-stimulated internalization (HA-tagged mGnRHR [8]): blocked

(His^5, Trp^7, Tyr^8)GnRH [GnRH II]
time to maximal effect on cell surface expression (HA-tagged XGnRHR [5]; 10^−7 M GnRH II, 37°C): 120 min
time to significant reduction in cell surface expression (HA-tagged XGnRHR [5]; 10^−7 M GnRH II, 37°C): 10 min
reduction in cell surface expression (HA-tagged XGnRHR [5]; 10^−7 M GnRH II, 37°C, data with and without IN3 pretreatment pooled): rapid reduction
inclusion count (effect of agonist) (HA-tagged XGnRHR [9]): increased

cetrorelix
block of GnRH-stimulated internalization (HA-tagged h.XGnRHR [4]): blocked
internalization (effect of peptide antagonist alone) (HA-tagged h.XGnRHR [4]; cetrorelix 10^−7 M): not increased by a peptide antagonist
block of GnRH-stimulated internalization (HA-tagged mGnRHR [8]): blocked
internalization (effect of peptide antagonist alone) (HA-tagged mGnRHR [8]; cetrorelix 10^−7 M): not increased by a peptide antagonist

gonadotropin-releasing hormone [GnRH]
reduction in cell surface expression, IN3-pretreated cells (HA-tagged mGnRHR [10]; after 18 h 10^−7 M IN3): pronounced reduction
reduction in cell surface expression (HA-tagged mGnRHR [10]; no IN3 pretreatment): reduced expression
internalization (effect of 10^−9 M GnRH) (HA-tagged h.XGnRHR [4]; 10^−9 M GnRH): increased
internalization (effect of 10^−9 M GnRH) (HA-A261K h.XGnRHR): did not increase internalization
inclusion count (effect of agonist) (HA-tagged h.XGnRHR [11]): increased
receptor distribution (effect of GnRH) (HA-A261K-h.XGnRHR): no measurable effect
internalization (effect of 10^−9 M GnRH) (HA-tagged mGnRHR [8]; 10^−9 M GnRH): increased
